Test results published in ChEMBL document CHEMBL3046112, “Comparative study of antimicrobial peptides to control citrus postharvest decay caused by Penicillium digitatum” (J Agric Food Chem, 2007).
≈ marks a conversion by molar mass, not a printed value. Calls of active or inactive are those of the source. No cut-off for these calls is given here.

What was measured:
[1] = Toxicity in Homo sapiens (human) RBCs assessed as hemolytic activity at 100 uM; assay type: cell-based; settings: erythrocyte
[2] = Toxicity in Homo sapiens (human) RBCs assessed as hemolytic activity; assay type: cell-based; settings: erythrocyte
Penicillium digitatum [3] = experiment: Antimicrobial activity against Penicillium digitatum PHI-26 assessed as inhibition of orange postharvest decay progression progression at 2 uM pre-incubated with fungus for 16 hr measured 7 days post fungal inoculation by orange fruit decay assay; assay type: functional
In short: (§1)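 Orange fruit inoculation (Navelina, Navelate or Lanelate). Each fruit was wounded about 3 mm deep at four equatorial sites. 5 µL of inoculum (10^4 conidia mL-1 with peptide in water, preincubated 16 h at room temperature) went into each wound. Peptide was tested at 32 µM, from 4 to 64 µM, or from 1 to 4 µM. Fruit was held at 20 °C and 90% RH. Infected wounds were scored at 3, 5 and 7 dpi. Three replicas of five fruits each; Tukey mean separation.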

Penicillium digitatum [4] = experiment: Antimicrobial activity against Penicillium digitatum PHI-26 assessed as inhibition of orange postharvest decay progression progression at 4 uM pre-incubated with fungus for 16 hr measured 7 days post fungal inoculation by orange fruit decay assay; assay type: functional, organism-based; in short: as §1
Penicillium digitatum [5] = experiment: Fungicidal activity against Penicillium digitatum PHI-26 conidia assessed as reduction in conidia viability at 4 uM incubated for 16 hr by colony count assay relative to untreated control; assay type: functional
In short: (§2)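 P. digitatum conidia (10^4 mL-1) were incubated with peptide (for example 4, 16 or 64 µM) in sterile distilled water for 16 h at room temperature, in triplicate. Samples were then serially diluted and spread on peptide-free PDA to count CFU. Results are given as mean CFU mL-1 ± SD compared with a no-peptide control.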

Penicillium digitatum [6] = experiment: Fungicidal activity against Penicillium digitatum PHI-26 conidia assessed as inhibition of conidia viability incubated for 16 hr by colony count assay; assay type: functional, organism-based; in short: as §2
Penicillium digitatum [7] = experiment: Antimicrobial activity against Penicillium digitatum PHI-26 assessed as inhibition of orange postharvest decay progression at 32 uM pre-incubated with fungal conidia for 16 hr by orange fruit decay assay; assay type: functional, organism-based; in short: as §1
Escherichia coli = experiment: Antimicrobial activity against Escherichia coli DH5[alpha] assessed as microbial growth inhibition after 4 days by microtiter plate assay; assay type: functional; settings: 96 h
In short: (§3)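 Microtiter dose–response assay, as previously described. Peptide stocks were 1 mM in 5 mM MOPS pH 7. P. digitatum conidia came from 7–10-day PDA cultures grown at 24 °C and were counted with a hematocytometer. Yeast (YPD, 30 °C) and E. coli (LB, 37 °C) were grown to stationary phase and diluted. Growth was read as OD492 in triplicate. MIC: lowest concentration with no growth after 4 days in all independent experiments, each repeated at least three times.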

Saccharomyces cerevisiae = experiment: Antimicrobial activity against Saccharomyces cerevisiae FY1679 assessed as microbial growth inhibition after 4 days by microtiter plate assay; assay type: functional; settings: FY1679, 96 h; in short: as §3
Penicillium digitatum [8] = experiment: Antimicrobial activity against Penicillium digitatum PHI-26 assessed as microbial growth inhibition after 4 days by microtiter plate assay; assay type: functional; in short: as §3
Penicillium digitatum [9] = experiment: Antimicrobial activity against Penicillium digitatum PHI-26 assessed as inhibition of orange postharvest decay progression progression at 32 uM measured 7 days post fungal inoculation by orange fruit decay assay; assay type: functional, organism-based
In short: (§4)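 Navelina sweet oranges were wounded about 3 mm deep at four equatorial sites. Each wound received 5 µL of 10^4 conidia mL-1 of PHI-26 mixed with peptide in water, inoculated either at once or after 16 h at room temperature. There were three replicas of five fruits, held at 20 °C and 90% RH. Infected wounds were scored at 3, 5 and 7 dpi as mean % ± SD, with Tukey separation.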

Penicillium digitatum [10] = experiment: Antimicrobial activity against Penicillium digitatum PHI-26 assessed as inhibition of orange postharvest decay progression at 32 uM by orange fruit decay assay; assay type: functional, organism-based; in short: as §4

Compound	Activity [1]	Activity [2]	inhibition at 2 µM (Penicillium digitatum [3])	inhibition (Penicillium digitatum [4])	fold change (FC) (Penicillium digitatum [5])	inhibition (Penicillium digitatum [6])	inhibition (Penicillium digitatum [7])	MIC (Escherichia coli)	MIC (Saccharomyces cerevisiae)	MIC (Penicillium digitatum [8]; PHI-26, 96 h)	MIC (Penicillium digitatum [8])	inhibition (Penicillium digitatum [5])	inhibition (Penicillium digitatum [9])	inhibition (Penicillium digitatum [10])
CC(=O)N[C@@H](Cc1cnc[nH]1)C(=O)N[C@@H](CCCNC(=N)N)C(=O)N[C@@H](CCCCN)C(=O)N[C@@H](CCCCN)C(=O)N[C@@H](Cc1c[nH]c2ccccc12)C(=O)N[C@@H](Cc1ccccc1)C(=O)N[C@@H](Cc1c[nH]c2ccccc12)C(N)=O	Non-toxic	Non-toxic	> 50%	Active	2	Active	Active	16 µM (≈ 18.1 µg/mL)	16 µM (≈ 18.1 µg/mL)	4 µM (≈ 4.51 µg/mL)	–	–	–	–
CC(=O)N[C@@H](CCCNC(=N)N)C(=O)N[C@@H](CCCNC(=N)N)C(=O)N[C@@H](CCCCN)C(=O)N[C@@H](CCCCN)C(=O)N[C@@H](Cc1c[nH]c2ccccc12)C(=O)N[C@@H](Cc1ccccc1)C(=O)N[C@@H](Cc1c[nH]c2ccccc12)C(N)=O	Non-toxic	Non-toxic	–	Active	2	Active	Active	8 µM (≈ 9.18 µg/mL)	16 µM (≈ 18.4 µg/mL)	4 µM (≈ 4.59 µg/mL)	–	–	–	–
CC(=O)N[C@H](CCCNC(=N)N)C(=O)N[C@H](CCCNC(=N)N)C(=O)N[C@H](CCCCN)C(=O)N[C@H](CCCCN)C(=O)N[C@H](Cc1c[nH]c2ccccc12)C(=O)N[C@H](Cc1ccccc1)C(=O)N[C@H](Cc1c[nH]c2ccccc12)C(N)=O	–	–	–	–	–	–	–	–	–	–	Active	–	–	–
CC(=O)N[C@H](Cc1cnc[nH]1)C(=O)N[C@H](CCCNC(=N)N)C(=O)N[C@H](CCCCN)C(=O)N[C@H](CCCCN)C(=O)N[C@H](Cc1c[nH]c2ccccc12)C(=O)N[C@H](Cc1ccccc1)C(=O)N[C@H](Cc1c[nH]c2ccccc12)C(N)=O	–	–	–	–	–	–	–	–	–	–	Active	–	–	–
CC[C@H](C)[C@H](NC(C)=O)C(=O)N[C@@H](CC(C)C)C(=O)N1CCC[C@H]1C(=O)N[C@@H](Cc1c[nH]c2ccccc12)C(=O)N[C@@H](CCCCN)C(=O)N[C@@H](Cc1c[nH]c2ccccc12)C(=O)N1CCC[C@H]1C(=O)N[C@@H](Cc1c[nH]c2ccccc12)C(=O)N[C@@H](Cc1c[nH]c2ccccc12)C(=O)N1CCC[C@H]1C(=O)N[C@@H](Cc1c[nH]c2ccccc12)C(=O)N[C@@H](CCCNC(=N)N)C(=O)N[C@@H](CCCNC(=N)N)C(N)=O [Indolicidin]	–	–	–	Active	–	Active	–	–	–	–	–	Active	–	–
CC[C@H](C)[C@H](NC(=O)[C@H](CCCCN)NC(=O)[C@H](CCCCN)NC(=O)[C@H](Cc1ccccc1)NC(=O)[C@H](CC(C)C)NC(=O)[C@H](CCCCN)NC(=O)[C@@H](N)CCCCN)C(=O)N[C@@H](CC(C)C)C(=O)N[C@@H](CCCCN)C(=O)N[C@@H](Cc1ccccc1)C(=O)N[C@@H](CC(C)C)C(N)=O [KKLFKKILKFL-NH2]	–	Toxic	–	–	–	Active	–	4 µM (≈ 5.62 µg/mL)	16 µM (≈ 22.5 µg/mL)	4 µM (≈ 5.62 µg/mL)	–	Active	–	–
CC[C@H](C)[C@H](NC(=O)[C@H](CCCCN)NC(=O)[C@H](CCCCN)NC(=O)[C@H](Cc1ccccc1)NC(=O)[C@H](CC(C)C)NC(=O)[C@H](CCCCN)NC(=O)[C@@H](N)CCCCN)C(=O)N[C@@H](CC(C)C)C(=O)N[C@@H](CCCCN)C(=O)N[C@H](C(=O)N[C@@H](CC(C)C)C(N)=O)C(C)C [KKLFKKILKVL-NH2]	–	Toxic	–	–	–	Active	–	4 µM (≈ 5.43 µg/mL)	16 µM (≈ 21.7 µg/mL)	4 µM (≈ 5.43 µg/mL)	–	Active	–	–
CC[C@H](C)[C@H](NC(=O)CN)C(=O)NCC(=O)N[C@@H](C)C(=O)N[C@H](C(=O)N[C@@H](CC(C)C)C(=O)N[C@@H](CCCCN)C(=O)N[C@H](C(=O)N[C@@H](CC(C)C)C(=O)N[C@H](C(=O)N[C@H](C(=O)NCC(=O)N[C@@H](CC(C)C)C(=O)N1CCC[C@H]1C(=O)N[C@@H](C)C(=O)N[C@@H](CC(C)C)C(=O)N[C@H](C(=O)N[C@@H](CO)C(=O)N[C@@H](Cc1c[nH]c2ccccc12)C(=O)N[C@H](C(=O)N[C@@H](CCCCN)C(=O)N[C@@H](CCCNC(=N)N)C(=O)N[C@@H](CCCCN)C(=O)N[C@@H](CCCNC(=N)N)C(=O)N[C@@H](CCC(N)=O)C(=O)N[C@@H](CCC(N)=O)C(N)=O)[C@@H](C)CC)[C@@H](C)CC)[C@@H](C)O)[C@@H](C)O)C(C)C)C(C)C [MELITTIN]	–	Toxic	–	inactive	–	inactive	inactive	–	16 µM (≈ 45.5 µg/mL)	2 µM (≈ 5.69 µg/mL)	–	inactive	Active	inactive
Ac-RFWWFRRR-NH2	Non-toxic	–	–	Active	2	Active	Active	8 µM	32 µM	4 µM	–	–	–	Active
Ac-RKKWFW-NH2	Non-toxic	Non-toxic	–	–	2	Active	Active	32 µM	32 µM	4 µM	–	–	–	–
